Data set [1] addresses Cannabinoid receptor 1 (Homo sapiens, UniProt P21554). As to the kind of experiment: Agonist activity at human CB1 receptor. It counts as functional.
The nature of data set [2]: Drug metabolism in human liver microsomes after 15 mins. It counts as ADME, Microsome. Conditions: read-out: Drug metabolism.
Data set [3] in a line: Solubility of the compound in water. It counts as physicochemical.
Data set [4] relates to Mus musculus. In words: Antiinflammatory activity in mouse EAE model of multiple sclerosis assessed as delay in neurological signs of autoimmune encephalomyelitis disease progression at 40 mg/kg/day, po administered from day 8 to day 16. It counts as functional, organism-based. Put shortly: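 Mice with experimental autoimmune encephalomyelitis given chronic oral dosing at 40 mg/kg; neurological signs scored as EAE disease scores over time.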

Data set [5] deals with Rattus norvegicus. As to the kind of experiment: Antiallodynic activity in rat chronic constriction injury-induced neuropathic pain model assessed as reversal of pain response at 10 to 40 mg/kg/day, sc. It counts as functional, organism-based. Put shortly: (§1)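 Chronic constriction injury of rats (n = 7 per group); daily subcutaneous dosing over repeated days, with morphine as comparator. Cold allodynia read as lifting on a cold plate at 0 °C for 4 min.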

For data set [6], the species on record is Rattus norvegicus. As to the kind of experiment: Antihyperalgesic activity against Freund's adjuvant-induced thermal hyperalgesia in rat. The data set is classed as functional, organism-based.
Data set [7] concerns Rattus norvegicus. In words: Toxicity in rat up to 40 mg/kg, ip by modified tetrad test. The data set is classed as organism-based. On the set-up: dose 40 mg/kg, route intraperitoneal. Conditions: in vivo.
Data set [8] can be described thus: Solubility of the compound in 10% cyclodextrin.
Data set [9] in a line: Drug metabolism in rat liver microsomes at 5 uM after 60 mins. The data set is classed as ADME, Microsome. Conditions: read-out: Drug metabolism. Put shortly: (§2)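 Test compound incubated at 5 µM with liver microsomes (human, rat, mouse or dog) for 60 min; read-out is % of compound metabolised.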
Data set [10] in a line: Half life in Sprague-Dawley rat at 10 mg/kg, po. It counts as ADME, organism-based. The arrangement: dose 10 mg/kg, route oral. Conditions: in vivo.
A short description of data set [11]: Lipophilicity, Log P of the compound. The data set is classed as physicochemical. Conditions: octanol/water.
Data set [12] concerns Rattus norvegicus. In words: Antinociceptive activity in rat at 10 mg/kg by hot plate method. The arrangement: dose 10 mg/kg. The data set is classed as functional, organism-based.
Data set [13] can be described thus: Absolute oral bioavailability in Beagle dog at 5 mg/kg. It counts as ADME, organism-based, Canis lupus familiaris. Conditions: in vivo. Put shortly:
(§3)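 Beagle dogs dosed at 1 mg/kg iv and 5 mg/kg po; plasma kinetics give clearance, volume of distribution, iv and po half-life, and absolute oral bioavailability.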

Data set [14] is filed under the species Rattus norvegicus. As to the kind of experiment: Antihyperalgesic activity against carrageenan-induced thermal hyperalgesia in rat. The data set is classed as functional, organism-based.
Data set [15] in a line: Ratio drug uptake in brain to plasma of Sprague-Dawley rat at 2.5 mg/kg, iv and 10 mg/kg, po. Conditions: read-out: BPR. The data set is classed as ADME, organism-based. Put shortly:
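Rat tissue distribution study; brain and plasma levels compared as brain/plasma ratio.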

Data set [16] concerns Rattus norvegicus. As to the kind of experiment: Antinociceptive activity in rat at 10 mg/kg by tail withdrawal reflex test. On the set-up: dose 10 mg/kg. The data set is classed as functional, organism-based.
Data set [17] can be described thus: Clearance in Beagle dog at 1 mg/kg, iv and 5 mg/kg, po. The data set is classed as ADME, organism-based, Canis lupus familiaris. Conditions: in vivo. Put shortly: as §3
The nature of data set [18]: Volume of distribution in Sprague-Dawley rat at 2.5 mg/kg, iv and 10 mg/kg, po. The data set is classed as ADME, organism-based. Conditions: in vivo.
A short description of data set [19]: Clearance in Sprague-Dawley rat at 2.5 mg/kg, iv and 10 mg/kg, po. It counts as ADME, organism-based. Conditions: in vivo.
Data set [20] can be described thus: Drug metabolism in human liver microsomes at 5 uM after 60 mins. The data set is classed as ADME, Microsome. Conditions: read-out: Drug metabolism. Put shortly:
as §2

Data set [21] deals with Rattus norvegicus. As to the kind of experiment: Antinociceptive activity in rat at 10 mg/kg by paw flick test. The data set is classed as functional, organism-based. On the set-up: dose 10 mg/kg.
The target in data set [22] is Cannabinoid receptor 2 (Homo sapiens, UniProt P34972). As to the kind of experiment: Agonist activity at human CB2 receptor. The data set is classed as functional.
The nature of data set [23]: Drug metabolism in mouse liver microsomes at 5 uM after 60 mins. It counts as ADME, Microsome. Conditions: read-out: Drug metabolism. Put shortly:
as §2

Data set [24] is described as follows: Absolute oral bioavailability in Sprague-Dawley rat at 10 mg/kg. It counts as ADME, organism-based. Conditions: in vivo.
Data set [25] is described as follows: Drug metabolism in dog liver microsomes at 5 uM after 60 mins. Conditions: read-out: Drug metabolism. It counts as ADME, Canis lupus familiaris, Microsome. Put shortly:
as §2

Data set [26] can be described thus: Volume of distribution in Beagle dog at 1 mg/kg, iv and 5 mg/kg, po. Conditions: in vivo. It counts as ADME, organism-based, Canis lupus familiaris. Put shortly: as §3
Data set [27] is described as follows: Half life in Beagle dog at 1 mg/kg, iv. It counts as ADME, organism-based, Canis lupus familiaris. On the set-up: dose 1 mg/kg, route intravenous. Conditions: in vivo. Put shortly: as §3
Data set [28] can be described thus: Half life in Sprague-Dawley rat at 2.5 mg/kg, iv. Conditions: in vivo. The data set is classed as ADME, organism-based. The arrangement: dose 2.5 mg/kg, route intravenous.
Data set [29] can be described thus: Half life in Beagle dog at 5 mg/kg, po. Conditions: in vivo. On the set-up: dose 5 mg/kg, route oral. The data set is classed as ADME, organism-based, Canis lupus familiaris. Put shortly:
as §3

The subject of data set [30] is Rattus norvegicus. As to the kind of experiment: Toxicity in rat assessed as decrease in body temperature at 10 mg/kg, ip by modified tetrad test. It counts as organism-based. The arrangement: dose 10 mg/kg, route intraperitoneal. Conditions: in vivo.
For data set [31], the system named is Rattus norvegicus. As to the kind of experiment: Antiallodynic activity in rat chronic constriction injury-induced neuropathic pain model assessed as reversal of pain response at 40 mg/kg/day, sc after 12 days. It counts as functional, organism-based. Put shortly: as §1
Data set [32] relates to Rattus norvegicus. As to the kind of experiment: Antiallodynic activity in rat chronic constriction injury-induced neuropathic pain model assessed as reversal of pain response at 40 mg/kg/day, sc. The data set is classed as functional, organism-based. Put shortly: as §1
For data set [33], the system named is Rattus norvegicus. In words: Toxicity in rat assessed as appearance of flat body posture at 2.5 mg/kg, ip by modified tetrad test. The data set is classed as organism-based. The arrangement: dose 2.5 mg/kg, route intraperitoneal. Conditions: in vivo.

In brackets after ≈: the same amount, converted by molar mass. Activity calls are given as the source filed them. The calls are words filed in the database; no cut-off is given here.

Cannabinoid receptor 2, sequence (P34972 whole entry): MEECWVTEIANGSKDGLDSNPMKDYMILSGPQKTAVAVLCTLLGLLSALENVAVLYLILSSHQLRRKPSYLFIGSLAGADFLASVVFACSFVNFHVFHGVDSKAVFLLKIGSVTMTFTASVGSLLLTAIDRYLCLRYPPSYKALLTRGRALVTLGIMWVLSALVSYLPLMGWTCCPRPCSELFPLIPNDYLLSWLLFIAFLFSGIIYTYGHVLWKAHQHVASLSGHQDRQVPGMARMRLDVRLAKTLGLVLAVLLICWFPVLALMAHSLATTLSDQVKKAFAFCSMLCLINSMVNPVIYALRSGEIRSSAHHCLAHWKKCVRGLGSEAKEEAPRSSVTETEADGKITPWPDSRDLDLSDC
Cannabinoid receptor 1, sequence (P21554 whole entry): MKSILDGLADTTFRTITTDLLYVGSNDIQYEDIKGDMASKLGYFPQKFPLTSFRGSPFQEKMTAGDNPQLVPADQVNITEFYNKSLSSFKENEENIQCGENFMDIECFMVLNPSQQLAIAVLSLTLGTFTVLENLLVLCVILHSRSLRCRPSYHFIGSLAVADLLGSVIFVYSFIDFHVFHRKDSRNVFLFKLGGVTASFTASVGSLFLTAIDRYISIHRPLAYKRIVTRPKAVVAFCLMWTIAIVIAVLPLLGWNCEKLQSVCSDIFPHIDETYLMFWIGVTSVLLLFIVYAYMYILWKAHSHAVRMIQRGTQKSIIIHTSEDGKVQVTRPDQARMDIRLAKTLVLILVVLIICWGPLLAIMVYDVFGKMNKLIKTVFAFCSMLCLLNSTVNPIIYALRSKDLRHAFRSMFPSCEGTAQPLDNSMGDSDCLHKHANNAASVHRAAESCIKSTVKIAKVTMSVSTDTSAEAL

The compound `CC(C)(C)c1nc2cc(S(=O)(=O)CC3CC3)ccc2n1CC1CCN(C=O)CC1` yielded an EC50 in data set [1] of 2510 nM. The metabolised at 0.25 h in data set [2] turned out to be 16%.
With `CC(=O)N1CCC(Cn2c(C(C)(C)C)nc3cc(S(=O)(=O)CCCO)ccc32)CC1`, in data set [1], the EC50 is > 10000 nM.
Turning to `CC(=O)N1CCC(Cn2c(C(C)(C)C)nc3cc(S(=O)(=O)CC4CC4)ccc32)CC1`, the results for the solubility in [3] and in data set [8] were 1500 µg/mL (≈ 3.48 mM) and 25000 µg/mL (≈ 57.9 mM), respectively. In addition, the result in data set [4] was Active. Moreover, the result in data set [5], in [6], in data set [12], in data set [14], in data set [16] and in [21] was inactive. Besides, the Activity result in data set [7] is “Non-toxic”. Moreover, the figures for the EC50 in data set [1] and in [22] were > 10000 nM and 8.2 nM, respectively. For the same compound, the metabolised at 1 h, 5 µM came out at 0% in data set [9], 5% in [20], 12% in data set [23] and 4% in [25]. Also, the half-life in data set [10] is 4 h; in data set [27] it was 3 h; in data set [28] it was 1.3 h; in data set [29] it was 3.2 h. Besides, the logP in data set [11] is 1.67. The bioavailability worked out at 86% in data set [13] and 56% in [24]. Moreover, the Kp in data set [15] came out at 0.18. The clearance in [17] was 13.3 mL/min/kg; in data set [19], 41.7 mL/min/kg. Further, the Vd in [18] worked out at 4.4 L/kg; in data set [26], 1.9 L/kg. In addition, the metabolised at 0.25 h in [2] came to 18%.
In the case of `CCC(=O)N1CCC(Cn2c(C(C)(C)C)nc3cc(S(=O)(=O)CCCC(F)(F)F)ccc32)CC1`, the EC50 in data set [1] is > 10000 nM. Moreover, in data set [2], the metabolised at 0.25 h stood at 4%.
For `COCCOc1cc(S(=O)(=O)c2ccc3c(c2)nc(C(C)(C)C)n3CC2CCOCC2)ccn1`, in data set [22], the response was half-maximal at 1.3 nM (EC50). The metabolised at 0.25 h in data set [2] worked out at 53%.
Regarding `CCS(=O)(=O)c1ccc2c(c1)nc(C(C)(C)C)n2CC1CCS(=O)(=O)CC1`, the EC50 is > 10000 nM in [1] and 28 nM in [22].
In the case of `COCCCOc1cc(S(=O)(=O)c2ccc3c(c2)nc(C(C)(C)C)n3CC2CCOCC2)ccn1`, the midpoint of the response in data set [22], the EC50, lay at 0.5 nM. Also, in data set [2], the metabolised at 0.25 h came to 100%.
As to `CC(=O)N1CCC(Cn2c(C(C)(C)C)nc3cc(S(=O)(=O)c4ccc(F)cc4)ccc32)CC1`, in data set [30], the Activity result is “Toxic”. For the same compound, the EC50 in data set [1] was > 10000 nM; in [22], 2.9 nM. In [2], the metabolised at 0.25 h stood at 8%.
For the compound `CC(=O)N1CCC(Cn2c(C(C)(C)C)nc3cc(S(=O)(=O)c4ccncc4)ccc32)CC1`, the values for the EC50 in data set [1] and in data set [22] were > 10000 nM and 4.6 nM, respectively. In addition, the metabolised at 0.25 h in data set [2] turned out to be 29%.
With `CC(C)(C)c1nc2cc(S(=O)(=O)CCCC(F)(F)F)ccc2n1CC1CCN(C(=O)C(F)(F)F)CC1`, the EC50 in data set [1] was > 10000 nM. Also, in data set [2], the metabolised at 0.25 h worked out at 20%.
With `CC(C)(C)c1nc2cc(S(=O)(=O)CC3CC3)ccc2n1CC1CCS(=O)(=O)CC1`, the concentration giving a half-maximal response (EC50) in [1] came out at 2680 nM; in [22] it was 8.4 nM. Besides, in data set [2], the metabolised at 0.25 h amounted to 2%.
The compound `CC(C)(C)c1nc2cc(S(=O)(=O)c3ccnc(OCCCO)c3)ccc2n1CC1CCOCC1` showed an EC50 in data set [22] of 1.2 nM. Moreover, the metabolised at 0.25 h in data set [2] turned out to be 40%.
As to `CC(=O)N1CCC(Cn2c(C(C)(C)C)nc3cc(S(=O)(=O)c4nccs4)ccc32)CC1`, the results for the solubility in data set [3] and in data set [8] were 20 µg/mL (≈ 0.0434 mM) and 8000 µg/mL (≈ 17.4 mM), respectively. Moreover, the result in data set [4], in data set [31] and in data set [32] was Active. The outcome in [6], in data set [12], in [14], in [16] and in data set [21] was inactive. Further, the Activity entry in [7] was “Non-toxic”. For the same compound, the EC50 in [1] was 3430 nM; in data set [22], 7.7 nM. Further, the metabolised at 1 h, 5 µM came to 0% in data set [9], 12% in [20], 6% in data set [23] and 0% in data set [25]. The half-life in data set [10] is 3.1 h; in [27] it was 4 h; in data set [28] it was 3.5 h; in [29], 5 h. The compound also displayed a logP in [11] of 1.9. Besides, the values for the bioavailability in data set [13] and in [24] were 100% and 35%, respectively. Moreover, the Kp in data set [15] amounted to 0.05. The clearance in [17] is 11.7 mL/min/kg; in data set [19], 53.3 mL/min/kg. The Vd in data set [18] was determined as 1.3 L/kg; in [26], 3.7 L/kg. Moreover, in [2], the metabolised at 0.25 h was 9%.
Consider `COCCCc1cc(S(=O)(=O)c2ccc3c(c2)nc(C(C)(C)C)n3CC2CCOCC2)ccn1`, for which the half-maximal effective concentration (EC50) in data set [1] is > 10000 nM; in data set [22], 1.1 nM. Moreover, the metabolised at 0.25 h in data set [2] came out at 93%.
With `CC(C)(C)c1nc2cc(S(=O)(=O)CCCC(F)(F)F)ccc2n1CC1CCOCC1`, the Activity result in [30] and in data set [33] was “Toxic” throughout. The EC50 was determined as 320 nM in data set [1] and 1.1 nM in data set [22]. In addition, in data set [2], the metabolised at 0.25 h came to 36%.

(Values after ChEMBL document CHEMBL1949649, “5-sulfonyl-benzimidazoles as selective CB2 agonists-part 2” (Bioorg Med Chem Lett, 2012).)
